Results pooled from the literature.
Compare with care: the assays were run in different laboratories.
KIT A829P: Mast/stem cell growth factor receptor Kit (KIT, Homo sapiens, UniProt P10721, A829P)
KIT V559D/V654A: Mast/stem cell growth factor receptor Kit (KIT, Homo sapiens, UniProt P10721, V559D/V654A)
KIT T670I/V559D: Mast/stem cell growth factor receptor Kit (KIT, Homo sapiens, UniProt P10721, T670I/V559D)
KIT D816H: Mast/stem cell growth factor receptor Kit (KIT, Homo sapiens, UniProt P10721, D816H)
KIT D816V: Mast/stem cell growth factor receptor Kit (KIT, Homo sapiens, UniProt P10721, D816V)
KIT: Mast/stem cell growth factor receptor Kit (KIT, Homo sapiens, UniProt P10721)

O=C(NCCCN1CCOCC1)c1ccc(Nc2nccc(-c3cc4ccccc4s3)n2)cc1  remaining binding (KIT A829P; binding, competition with immobilised ligand; 1 µM): 36%
CN(C)c1nccc(-c2cnc3ncccn23)n1  remaining binding (KIT V559D/V654A; binding; 1 µM): 100%
CCCOc1ccc([C@H]2[C@H](C(=O)O)[C@@H](c3ccc4c(c3)OCO4)CN2CC(=O)Nc2c(CC)cccc2CC)cc1  remaining binding (KIT V559D/V654A; cell-free assay, competition with immobilised ligand; 1 µM): 98%
COc1ccnn2ncc(-c3ccnc(N(C)C)n3)c12  remaining binding (KIT T670I/V559D; binding; 1 µM): 100%
O=C(Nc1c[nH]nc1C(=O)NC1CCNCC1)c1cc(F)cc(F)c1  remaining binding (KIT D816H; binding, competition with immobilised ligand; 1 µM): 100%
CN(C)c1ncc(F)c(-c2cnn3ncccc23)n1  remaining binding (KIT D816V; binding; 1 µM): 91%
Cc1nc(C2CCN(C(=O)c3ccc(OC(F)(F)F)cc3N)CC2)c2ncc(N3CCN(C)CC3)cc2n1  remaining binding (Mast/stem cell growth factor receptor Kit (KIT, Homo sapiens, UniProt P10721, L576P); cell-free assay, competition with immobilised ligand; 1 µM): 87%
COc1cnc(Nc2cccc(S(N)(=O)=O)c2)nc1N1CCN(c2ccccc2)CC1  remaining binding (KIT; binding, competition with immobilised ligand; 1 µM): 93%
C[C@@H](c1ccc(-n2cnc3c(N)ncnc32)cc1)N1CCc2nn(C)c(Cc3ccccc3)c2C1=O  remaining binding (KIT A829P; binding, competition with immobilised ligand; 0.1 µM): 52%
C[C@@H]1CCN(c2nccc(-c3cnn4ncccc34)n2)C1  remaining binding (Mast/stem cell growth factor receptor Kit (KIT, Homo sapiens, UniProt P10721, V559D); binding; 1 µM): 100%
CCc1ccccc1C(=O)Nc1n[nH]c2c(C)c(F)c(C3C(C#N)=C(C)N(C)C(C)=C3C#N)cc12  remaining binding (KIT; cell-free assay, competition with immobilised ligand; 1 µM): 84%
Cc1nc(NC(=O)N2CCC[C@H]2C(N)=O)sc1-c1ccnc(C(C)(C)C(F)(F)F)c1  remaining binding (KIT; binding, competition with immobilised ligand; 10 µM): 100%
CN(C)c1nccc(-c2cnn3ncccc23)n1  remaining binding (KIT V559D/V654A; binding; 1 µM): 100%
O=C(c1ccc(Nc2ncc(Cl)c(-c3ccc(Cl)s3)n2)cc1)N1CCC(N2CCCC2)CC1  remaining binding (KIT A829P; binding, competition with immobilised ligand; 1 µM): 4.3%
CNC(=O)[C@@H]1CC[C@@H](n2c(-c3ccc4cnccc4c3)nc3ccc(C(=O)NCc4cccc(C(N)=O)c4)cc32)C1  remaining binding (KIT D816H; binding, competition with immobilised ligand; 1 µM): 100%
O=S(=O)(NC1CCC(c2cc(F)ccc2F)(S(=O)(=O)c2ccc(Cl)cc2)CC1)C(F)(F)F (stereo not drawn)  remaining binding (KIT V559D/V654A; cell-free assay, competition with immobilised ligand; 1 µM): 88%
CC1CCCN1c1nccc(-c2cnn3ncccc23)n1 (stereo not drawn)  remaining binding (KIT T670I/V559D; binding; 1 µM): 100%
Cc1cc(-n2nc(Cc3cc(F)cc(C(F)(F)F)c3)nc2C)ccc1C(N)=O  remaining binding (KIT A829P; cell-free assay, competition with immobilised ligand; 1 µM): 100%
CC(C)(C)c1ccc(-c2nc(CBr)nn2-c2cccc(O)c2)cc1  remaining binding (KIT; cell-free assay, competition with immobilised ligand; 10 µM): 97%
CNC(=O)Nc1ccc2c(c1)[C@@]1(CC2)OC(=O)N(CC(=O)N(Cc2ccc(F)cc2)[C@@H](C)C(F)(F)F)C1=O  remaining binding (KIT D816H; cell-free assay, competition with immobilised ligand; 1 µM): 70%
CCN1CCN(Cc2ccc(C(=O)Nc3ccc(C)c(Oc4ccc5c(c4)CC(=O)N5)c3)cc2C(F)(F)F)CC1  remaining binding (KIT V559D/V654A; binding, competition with immobilised ligand; 1 µM): 24%
Cc1cnc(Nc2ccc(C(=O)N3CCC(N4CCCC4)CC3)cc2)nc1-c1cc2ccccc2s1  remaining binding (KIT D816H; binding, competition with immobilised ligand; 1 µM): 7.8%
N[C@H]1CCN(c2nccc(-c3cnn4ncccc34)n2)C1  remaining binding (KIT T670I/V559D; binding; 1 µM): 100%
CCC(=O)N[C@H]1CC[C@@H](C(=O)N(C)c2ccc(-c3nc4ccccc4o3)cc2)C1  remaining binding (KIT D816V; cell-free assay, competition with immobilised ligand; 1 µM): 86%
